The results in this text go back to the array DNA melting data of Ke et al. (doi:10.1101/2024.01.08.574731).

Data set [1] in a line: melting temperature; fluorescence melt of hairpins on a sequencing array, two-state fit, raised by 9.35 °C to match UV melts. Particulars: sodium 0.088 M. In a few lines: (§1)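 Two-state fits, bootstrapped, provided melting temperature and folding enthalpy from Cy3 fluorescence normalised to pre-quench Cy3 and to control constructs. Library hairpins with annealed Cy3 and quencher oligos were imaged on a sequenced MiSeq flow cell in 50 mM Na-HEPES pH 8.0, 25 mM NaCl, at 2.5 °C intervals up to 60 °C. Four replicates were combined with inverse-variance weighting. A 9.35 °C upward shift was applied to fitted temperatures to match UV melts.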

Data set [2] in a line: folding enthalpy; higher = less favourable; fluorescence melt of hairpins on a sequencing array, two-state fit. Conditions: sodium 0.088 M. In a few lines:
as §1

As for GTACACGAAAGTGTATAC ((((((....)))..))), the Tm in data set [1] was 43.6 °C. The folding enthalpy in data set [2] was -12.1 kcal/mol.
For the sequence GTACACGAAAGTGTGTAC ((((((....)))..))), in data set [1], the Tm amounted to 46 °C. Also, the folding enthalpy in data set [2] was -13.8 kcal/mol.
Turning to GTACACGGAAACATGTAC (((((.(....).))))), the Tm in data set [1] stood at 34.2 °C. The folding enthalpy in data set [2] was -28.3 kcal/mol.
Turning to GTACAGACGAAAGTCTAC (((..(((....)))))), the Tm in data set [1] was determined as 29.8 °C. Further, the folding enthalpy in data set [2] was -11.5 kcal/mol.
As for GTACAGCGAAAGCTATAC (((.(((....))).))), the Tm in data set [1] came out at 36.9 °C. Besides, in data set [2], the folding enthalpy was -18 kcal/mol.
Turning to GTACAGGGAAACCTGTGC (.(((((....))))).), the Tm in data set [1] was 49.8 °C. For the same sequence, the folding enthalpy in data set [2] was -20.9 kcal/mol.
With GTACATCCGAAAGGATAC (((..(((....)))))), the Tm in data set [1] was determined as 29.6 °C. The folding enthalpy in data set [2] is -12.1 kcal/mol.
For GTACATGCGAAAGCATAC (((..(((....)))))), in that order: 28.7 °C and -8.62 kcal/mol.
Regarding GTACATGGAAACATGCAC ((.((((....)))).)), the Tm in data set [1] amounted to 39.2 °C. Moreover, the folding enthalpy in data set [2] was -22.7 kcal/mol.
For GTACCACGAAAGTGATAC (((.(((....))).))), in data set [1], the Tm came out at 43.7 °C. In data set [2], the folding enthalpy was -24.3 kcal/mol.
With GTACCAGGAAACCGGTAC (((((.(....).))))), the Tm in data set [1] came out at 46.9 °C. In addition, the folding enthalpy in data set [2] is -35.7 kcal/mol.
In the case of GTACCAGGAAACTAGTAC ((((.((....)).)))), the Tm in data set [1] worked out at 28.7 °C. For the same sequence, the folding enthalpy in data set [2] was -15.3 kcal/mol.
As to GTACCCACGAAAGTGTAC (((..(((....)))))), in data set [1], the Tm was determined as 26.2 °C. In data set [2], the folding enthalpy is -11.5 kcal/mol.
For the sequence GTACCCGAAAGGGCTAC ((((((....))).))), in data set [1], the Tm turned out to be 40.2 °C. The folding enthalpy in data set [2] was -15.3 kcal/mol.
With GTACCCGAAAGGGCTTAC ((((((....)))..))), the Tm in data set [1] worked out at 27.1 °C. The folding enthalpy in data set [2] is -11.2 kcal/mol.
As to GTACCCGAAAGGGGTAC ((((((....))).))), in data set [1], the Tm came out at 59.2 °C. In data set [2], the folding enthalpy is -27.8 kcal/mol.
With GTACCCGGAAACGGATAC (((.(((....))).))), the Tm in data set [1] came out at 42.2 °C. Besides, the folding enthalpy in data set [2] is -24.3 kcal/mol.
The matching figures for GTACCGAAAGGTAC (((((....))))): 65.9 °C and -27 kcal/mol.
For GTACCGCGAAAGCGATAC (((.(((....))).))), the Tm in data set [1] was 48.5 °C. Besides, the folding enthalpy in data set [2] was -23.6 kcal/mol.
The matching figures for GTACCGCGAAAGCGCTAC (((.(((....))).))): 35.9 °C and -12.2 kcal/mol.
As to GTACCTCGAAAGAGATAC (((.(((....))).))), the Tm in data set [1] came out at 38.7 °C. For the same sequence, the folding enthalpy in data set [2] is -28.3 kcal/mol.
For GTACCTCGAAAGAGCTAC (((.(((....))).))), in data set [1], the Tm stood at 30.2 °C. Besides, the folding enthalpy in data set [2] was -11.1 kcal/mol.
For GTACCTCGAAAGAGTAC (((.(((....)))))), in that order: 42.5 °C and -20.8 kcal/mol.
As to GTACGACGAAAGTCCTAC (((.(((....))).))), the Tm in data set [1] was determined as 31.9 °C. The folding enthalpy in data set [2] is -13.2 kcal/mol.
For GTACGAGCGAAAGCTTAC (((..(((....)))))), in data set [1], the Tm was found to be 22.6 °C. For the same sequence, the folding enthalpy in data set [2] is -8.2 kcal/mol.
In the case of GTACGAGGAAACTTGTGC (.((.((....)).)).), the Tm in data set [1] was found to be 33 °C. Moreover, in data set [2], the folding enthalpy was -16.8 kcal/mol.
The matching figures for GTACGCCGAAAGGCCTAC (((.(((....))).))): 39.2 °C and -10.9 kcal/mol.
The matching figures for GTACGCCGAAAGGCTTAC (((.(((....))).))): 46.3 °C and -21.5 kcal/mol.
GTACGCGAAAGCGGCTAC ((((((....)))..))): the Tm in data set [1] stood at 42.1 °C. For the same sequence, in data set [2], the folding enthalpy was -10.4 kcal/mol.
For GTACGCGAAAGCGGTAC ((((((....))).))), in that order: 56.5 °C and -16.6 kcal/mol.
As to GTACGCGAAAGCGTTAC ((((((....))).))), in data set [1], the Tm came to 46.8 °C. Moreover, in data set [2], the folding enthalpy is -11 kcal/mol.
For the sequence GTACGCGAAAGCGTTTAC ((((((....)))..))), the Tm in data set [1] is 29.1 °C. The folding enthalpy in data set [2] is -7.31 kcal/mol.
With GTACGCGCGAAAGCGTAC (((..(((....)))))), in data set [1], the Tm was 61.3 °C. Moreover, the folding enthalpy in data set [2] is -20.2 kcal/mol.
Take GTACGCGGAAACGTGTGC (.((.((....)).)).): in data set [1], the Tm turned out to be 46.2 °C. Besides, in data set [2], the folding enthalpy is -20.8 kcal/mol.
As for GTACGGGGAAACCCACAC ((..(((....)))..)), in data set [1], the Tm came to 30.4 °C. In data set [2], the folding enthalpy was -16.3 kcal/mol.
The matching figures for GTACGGGGAAACTCGTAC (((((.(....).))))): 50.7 °C and -35.4 kcal/mol.
GTACGTCGAAAGACCTAC (((.(((....))).))): the Tm in data set [1] worked out at 34.3 °C. The folding enthalpy in data set [2] is -13.6 kcal/mol.
